Test results: article PMC3158287 (Nature chemical biology, 2011)
Where a chain is given by its changes, count along the chain named. Read-outs that look alike come from different tables or passages of the source.

Experiments:
[1] = test system: ceramide labeling in HCT-116 cells; assay: Ceramide labeling, [3H]serine pulse labeling, HCT-116; format: cell-based, human; conditions: range of concentrations
OSBP^V582M = biological target: T1, OSBP^V582M (Homo sapiens, UniProt P22059, V582M); assay: [3H]25-OHC binding assay, OSBP V582M mutant
T1 sequence (P22059 1-807 V582M): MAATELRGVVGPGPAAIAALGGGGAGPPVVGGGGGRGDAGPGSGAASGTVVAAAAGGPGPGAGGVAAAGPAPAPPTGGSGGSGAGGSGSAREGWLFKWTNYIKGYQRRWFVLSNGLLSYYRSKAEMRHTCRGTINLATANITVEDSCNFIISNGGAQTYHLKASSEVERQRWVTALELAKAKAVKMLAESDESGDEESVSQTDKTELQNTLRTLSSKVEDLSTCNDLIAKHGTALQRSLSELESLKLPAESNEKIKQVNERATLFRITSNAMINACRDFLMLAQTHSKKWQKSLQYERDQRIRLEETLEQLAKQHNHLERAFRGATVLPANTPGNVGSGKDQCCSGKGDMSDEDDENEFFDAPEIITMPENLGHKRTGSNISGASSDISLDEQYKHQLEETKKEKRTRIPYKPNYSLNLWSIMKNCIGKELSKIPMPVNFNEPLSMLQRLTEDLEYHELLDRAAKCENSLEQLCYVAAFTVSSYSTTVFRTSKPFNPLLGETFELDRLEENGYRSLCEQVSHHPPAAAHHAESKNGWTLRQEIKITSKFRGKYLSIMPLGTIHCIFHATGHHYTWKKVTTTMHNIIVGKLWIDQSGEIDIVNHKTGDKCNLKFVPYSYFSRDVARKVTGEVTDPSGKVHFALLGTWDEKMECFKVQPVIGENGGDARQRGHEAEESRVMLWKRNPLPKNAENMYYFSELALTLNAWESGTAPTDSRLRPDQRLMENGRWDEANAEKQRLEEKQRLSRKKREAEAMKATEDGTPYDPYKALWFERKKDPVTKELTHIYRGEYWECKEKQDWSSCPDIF

OSBP = biological target: T2, OSBP (Homo sapiens, UniProt P22059); assay: OSBP localization by immunofluorescence microscopy, A549; format: cell-based; conditions: A549 cells
T2 sequence (P22059 1-807): T1 sequence (P22059 1-807 V582M) with M582V
Summary of the method: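 Cells on coverslips were grown 72 h, then given test compound or vehicle (4 h for HCT-116). They were fixed 10 min in 3.7% formaldehyde/PBS and permeabilised 5 min in 0.5% Triton X-100. Blocking used Image-iT FX, then 1% BSA/PBS. Rabbit anti-OSBP (N-terminus) and mouse anti-p230 were applied overnight at 4 °C, then Alexa Fluor secondaries for 60 min with Hoechst 33258. Imaging was by confocal microscopy.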

OSBP-Myc-His = biological target: T3, OSBP-Myc-His (Homo sapiens, UniProt P22059); assay: [3H]25-OHC charcoal-dextran binding assay, wild-type OSBP-Myc-His; conditions: read-out: Ki, OSBP-Myc-His; competition with 20 nM [3H]25-OHC; mean ± s.d.
T3 sequence (P22059 1-807): T1 sequence (P22059 1-807 V582M) with M582V

CERT = CERT protein amount in treated cells; format: cell-based, human; conditions: GI90 concentration, HCT-116 or A549 cells
[2] = test system: HCT-116 p21^−/− cells stably transfected with shOSBP or shNT; assay: OSBP shRNA knockdown and dose-shift experiment; format: cell-based, human; conditions: 72 h
Summary of the method: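 HCT-116 p21−/− cells were stably transfected with OSBP-targeting or nontargeting shRNA in the pSIREN-RetroQ vector. […] Values are mean ± s.d. of 3–4 experiments, compared with shNT cells by two-tailed Student's t-test.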

Structure (SMILES) | Effect on ceramide labeling [1] | Ki (OSBP^V582M; read-out: Ki, OSBP^V582M, competition with [3H]25-OHC, mean ± s.d.) [µM] | OSBP localization (OSBP) | Ki (OSBP-Myc-His) [µM] | Amount of CERT protein (CERT) | Ki (OSBP^V582M) [µM] | Sensitization by OSBP shRNA knockdown (GI50 shift shOSBP vs shNT) [2]
COc1ccc(C(=O)O[C@H]2[C@H](O[C@@H]3[C@@H](OC(C)=O)[C@H](O[C@H]4C[C@H]5[C@@H]6CC=C7C[C@@H](O)CC[C@]7(C)[C@H]6CC[C@]5(C)[C@@]4(O)[C@H](C)C(=O)CCC(C)C)OC[C@@H]3O)OC[C@@H](O)[C@@H]2O)cc1 [OSW-1] | no effect | 0.046 | dispersal or vesiculation of OSBP | 0.026 | not affected |  | 
CC(C)=CCC/C(C)=C/Cc1c(O)cc(/C=C/c2cc(O)c3c(c2)C[C@@H]2C(C)(C)[C@H](O)[C@H](O)C[C@@]2(C)O3)cc1O [schweinfurthin A] |  |  |  |  |  | 0.037 | nine
